This note sets out measurements from ChEMBL document CHEMBL1932971, “Synthesis of uriedo and thiouriedo derivatives of peptide conjugated heterocycles - A new class of promising antimicrobials” (2012).

Numbered stars: 1 amine (or outer) side, 2 acyl side, 3 side chain; on linkers, the order of the positions; unused ones are H or OH. Peptide text beside a SMILES is read from it. * marks the point of attachment. Piperazinyl(4-(2,3-Cl2Ph)) = Clc1cccc(N2CCN(*)CC2)c1Cl; Thiocarbamoyl(4-MeOPh) = COc1ccc(NC(=S)*)cc1; NH(4-MeO-phenyl) = COc1ccc(N*)cc1; NH(4-Cl-phenyl) = Clc1ccc(N*)cc1; X1 = Fc1ccc2c(C3CCN(*)CC3)noc2c1; CO = O=C([*:1])[*:2]

Format in all cases: functional
Common to all, as to settings: read-out: DIZ

One assay relates to Klebsiella pneumoniae. As to the kind of experiment: Antibacterial activity against Klebsiella pneumoniae at 30 ug/ml after 24 hrs by agar well diffusion method. The method, boiled down: (§1)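 Agar well diffusion. Inocula were grown in nutrient broth at 37 °C for 24 h, then subcultured in nutrient broth at room temperature. Compounds were made as a 1 mg/mL DMSO stock and diluted to 30 µg/mL final. Nutrient agar plates were spread-inoculated and 6 mm wells each got 0.1 mL. Controls were amoxicillin (reference) and DMSO (negative). Incubation was 24 h at 37 °C. Inhibition zone was measured in mm as the mean of three determinations.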

For the next assay, the system named is Fusarium oxysporum. As to the kind of experiment: Antifungal activity against Fusarium oxysporum at 30 ug/ml after 72 hrs by agar well diffusion method. The method, boiled down: (§2)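 Fungal well diffusion. Inocula were subcultured in nutrient broth for one day, then spread on solidified medium. Compounds were made as a 1 mg/mL DMSO stock and diluted to 30 µg/mL final. Each 6 mm well got 0.1 mL. Controls were bavistin (reference) and DMSO (negative). Plates stood for 3 days at room temperature. Inhibition zone was measured in mm as the mean of three determinations.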
Background: In agar diffusion tests the substance spreads into inoculated agar from a disc or well.

Another assay relates to Xanthomonas oryzae. As to the kind of experiment: Antibacterial activity against Xanthomonas oryzae at 30 ug/ml after 24 hrs by agar well diffusion method.
In the next assay the test system is Aspergillus flavus. As to the kind of experiment: Antifungal activity against Aspergillus flavus at 30 ug/ml after 72 hrs by agar well diffusion method. An outline of the steps:
as §2

Another assay relates to Escherichia coli. As to the kind of experiment: Antibacterial activity against Escherichia coli at 30 ug/ml after 24 hrs by agar well diffusion method. The method, boiled down: as §1
For a further assay, the system named is Aspergillus niger. As to the kind of experiment: Antifungal activity against Aspergillus niger at 30 ug/ml after 72 hrs by agar well diffusion method. The method, boiled down:
as §2

The test system of another assay is Staphylococcus aureus. As to the kind of experiment: Antibacterial activity against coagulase-positive Staphylococcus aureus at 30 ug/ml after 24 hrs by agar well diffusion method. The method, boiled down: as §1

Take `O=C(Nc1ccccc1F)N[C@@H](Cc1c[nH]c2ccccc12)C(=O)N1CCC(c2noc3cc(F)ccc23)CC1`: the zone of inhibition at 30 µg/mL stood at 8 mm with Klebsiella pneumoniae; 8 mm in the assay with Fusarium oxysporum; 11 mm in the assay on Xanthomonas oryzae; 9 mm in the assay on Aspergillus flavus; 11 mm with Escherichia coli; 12 mm in the assay on Aspergillus niger. In addition, the zone of inhibition at 30 µg/mL in the assay with Staphylococcus aureus was determined as 8 mm.
For `O=C([C@H](Cc1c[nH]c2ccccc12)NC(=S)Nc1ccccc1F)N1CCC(c2noc3cc(F)ccc23)CC1`, the zone of inhibition at 30 µg/mL in the assay on Klebsiella pneumoniae stood at 9 mm; with Fusarium oxysporum, 7 mm; in the assay with Xanthomonas oryzae, 12 mm; with Aspergillus flavus, 10 mm; with Escherichia coli it was 13 mm; in the assay on Aspergillus niger, 13 mm. Moreover, in the assay on Staphylococcus aureus, the zone of inhibition at 30 µg/mL was 9 mm.
For the compound `O=C(Nc1ccccc1F)N[C@@H](Cc1c[nH]c2ccccc12)C(=O)N1CCN(c2cccc(Cl)c2Cl)CC1`, the zone of inhibition at 30 µg/mL was determined as 10 mm in the assay on Klebsiella pneumoniae; 7 mm with Fusarium oxysporum; 9 mm in the assay on Xanthomonas oryzae; 11 mm in the assay on Aspergillus flavus; 9 mm with Escherichia coli; 10 mm in the assay on Aspergillus niger. Moreover, the zone of inhibition at 30 µg/mL in the assay with Staphylococcus aureus was determined as 11 mm.
Consider `O=C([C@H](Cc1c[nH]c2ccccc12)NC(=S)Nc1ccccc1F)N1CCN(c2cccc(Cl)c2Cl)CC1`, for which the zone of inhibition at 30 µg/mL amounted to 11 mm in the assay on Klebsiella pneumoniae; 6 mm in the assay with Fusarium oxysporum; 10 mm with Xanthomonas oryzae; 12 mm with Aspergillus flavus; 10 mm with Escherichia coli; 11 mm in the assay on Aspergillus niger. Moreover, the zone of inhibition at 30 µg/mL with Staphylococcus aureus stood at 12 mm.
`O=C(CNC(=O)Nc1ccc(Cl)cc1)NCC(=O)N[C@@H](Cc1ccccc1)C(=O)N1CCC[C@H]1C(=O)N1CCC(c2noc3cc(F)ccc23)CC1` ({NH(4-Cl-phenyl)-CO}-GGFP-X1): the zone of inhibition at 30 µg/mL is 23 mm in the assay with Klebsiella pneumoniae; 28 mm with Fusarium oxysporum; 25 mm in the assay on Xanthomonas oryzae; 26 mm in the assay with Aspergillus flavus; 28 mm with Escherichia coli; 31 mm in the assay on Aspergillus niger. The zone of inhibition at 30 µg/mL in the assay with Staphylococcus aureus turned out to be 21 mm.
In the case of `O=C(CNC(=O)Nc1ccc(Cl)cc1)NCC(=O)N[C@@H](Cc1ccccc1)C(=O)N1CCC[C@H]1C(=O)N1CCN(c2cccc(Cl)c2Cl)CC1` ({NH(4-Cl-phenyl)-CO}-GGFP-{Piperazinyl(4-(2,3-Cl2Ph))}), the zone of inhibition at 30 µg/mL in the assay with Klebsiella pneumoniae was found to be 22 mm; in the assay with Fusarium oxysporum it was 27 mm; in the assay with Xanthomonas oryzae, 24 mm; with Aspergillus flavus, 25 mm; in the assay on Escherichia coli it was 27 mm; in the assay with Aspergillus niger it was 30 mm. The zone of inhibition at 30 µg/mL in the assay on Staphylococcus aureus came to 20 mm.
As for `CC[C@H](C)[C@H](NC(=O)CNC(=O)CNC(=O)Nc1ccc(Cl)cc1)C(=O)N1CCC[C@H]1C(=O)N1CCC(c2noc3cc(F)ccc23)CC1` ({NH(4-Cl-phenyl)-CO}-GGIP-X1), the zone of inhibition at 30 µg/mL with Klebsiella pneumoniae stood at 18 mm; in the assay with Fusarium oxysporum, 26 mm; with Xanthomonas oryzae it was 22 mm; with Aspergillus flavus, 24 mm; in the assay on Escherichia coli, 26 mm; in the assay on Aspergillus niger, 27 mm. Moreover, in the assay on Staphylococcus aureus, the zone of inhibition at 30 µg/mL is 19 mm.
On to `COc1ccc(NC(=O)NCC(=O)N[C@@H](Cc2ccccc2)C(=O)NCC(=O)N[C@@H](Cc2ccccc2)C(=O)N2CCC[C@H]2C(=O)N2CCC(c3noc4cc(F)ccc34)CC2)cc1` ({NH(4-MeO-phenyl)-CO}-GFGFP-X1), for which the zone of inhibition at 30 µg/mL with Klebsiella pneumoniae worked out at 30 mm; with Fusarium oxysporum it was 32 mm; in the assay on Xanthomonas oryzae, 30 mm; in the assay with Aspergillus flavus, 29 mm; in the assay on Escherichia coli, 30 mm; in the assay with Aspergillus niger, 35 mm. In the assay on Staphylococcus aureus, the zone of inhibition at 30 µg/mL came to 28 mm.
On to `COc1ccc(NC(=O)NCC(=O)NCC(=O)N[C@@H](Cc2ccccc2)C(=O)N2CCC[C@H]2C(=O)N2CCC(c3noc4cc(F)ccc34)CC2)cc1` ({NH(4-MeO-phenyl)-CO}-GGFP-X1), for which the zone of inhibition at 30 µg/mL with Klebsiella pneumoniae was 19 mm; with Fusarium oxysporum it was 23 mm; in the assay on Xanthomonas oryzae it was 24 mm; in the assay with Aspergillus flavus, 20 mm; in the assay with Escherichia coli, 26 mm; in the assay with Aspergillus niger, 27 mm. Also, the zone of inhibition at 30 µg/mL with Staphylococcus aureus stood at 17 mm.
For the compound `COc1ccc(NC(=O)NCC(=O)NCC(=O)N[C@@H](Cc2ccccc2)C(=O)N2CCC[C@H]2C(=O)N2CCN(c3cccc(Cl)c3Cl)CC2)cc1` ({NH(4-MeO-phenyl)-CO}-GGFP-{Piperazinyl(4-(2,3-Cl2Ph))}), the zone of inhibition at 30 µg/mL was 18 mm in the assay with Klebsiella pneumoniae; 22 mm in the assay with Fusarium oxysporum; 23 mm in the assay on Xanthomonas oryzae; 19 mm with Aspergillus flavus; 25 mm in the assay with Escherichia coli; 26 mm in the assay on Aspergillus niger. Moreover, in the assay on Staphylococcus aureus, the zone of inhibition at 30 µg/mL amounted to 16 mm.
Consider `CC[C@H](C)[C@H](NC(=O)CNC(=O)CNC(=O)Nc1ccc(OC)cc1)C(=O)N1CCC[C@H]1C(=O)N1CCC(c2noc3cc(F)ccc23)CC1` ({NH(4-MeO-phenyl)-CO}-GGIP-X1), for which the zone of inhibition at 30 µg/mL with Klebsiella pneumoniae was determined as 16 mm; in the assay on Fusarium oxysporum, 21 mm; in the assay on Xanthomonas oryzae, 17 mm; in the assay with Aspergillus flavus, 19 mm; in the assay with Escherichia coli, 22 mm; in the assay on Aspergillus niger, 23 mm. Moreover, in the assay with Staphylococcus aureus, the zone of inhibition at 30 µg/mL stood at 14 mm.
As to `COc1ccc(NC(=O)NCC(=O)N[C@H](C(=O)NCC(=O)N[C@H](C(=O)N2CCC[C@H]2C(=O)N2CCC(c3noc4cc(F)ccc34)CC2)C(C)C)C(C)C)cc1` ({NH(4-MeO-phenyl)-CO}-GVGVP-X1), the zone of inhibition at 30 µg/mL is 27 mm with Klebsiella pneumoniae; 27 mm in the assay with Fusarium oxysporum; 33 mm in the assay with Xanthomonas oryzae; 27 mm in the assay with Aspergillus flavus; 26 mm with Escherichia coli; 30 mm in the assay with Aspergillus niger. Also, the zone of inhibition at 30 µg/mL in the assay with Staphylococcus aureus came out at 23 mm.
With `COc1ccc(NC(=S)NCC(=O)N[C@@H](Cc2ccccc2)C(=O)NCC(=O)N[C@@H](Cc2ccccc2)C(=O)N2CCC[C@H]2C(=O)N2CCC(c3noc4cc(F)ccc34)CC2)cc1` ({Thiocarbamoyl(4-MeOPh)}-GFGFP-X1), the zone of inhibition at 30 µg/mL was found to be 31 mm with Klebsiella pneumoniae; 33 mm in the assay on Fusarium oxysporum; 31 mm with Xanthomonas oryzae; 30 mm in the assay with Aspergillus flavus; 31 mm in the assay with Escherichia coli; 36 mm in the assay with Aspergillus niger. Moreover, in the assay with Staphylococcus aureus, the zone of inhibition at 30 µg/mL turned out to be 29 mm.
For `COc1ccc(NC(=S)NCC(=O)N[C@@H](Cc2ccccc2)C(=O)NCC(=O)N[C@@H](Cc2ccccc2)C(=O)N2CCC[C@H]2C(=O)N2CCN(c3cccc(Cl)c3Cl)CC2)cc1` ({Thiocarbamoyl(4-MeOPh)}-GFGFP-{Piperazinyl(4-(2,3-Cl2Ph))}), the zone of inhibition at 30 µg/mL with Klebsiella pneumoniae was determined as 29 mm; in the assay on Fusarium oxysporum it was 29 mm; in the assay with Xanthomonas oryzae, 28 mm; in the assay on Aspergillus flavus, 28 mm; with Escherichia coli it was 29 mm; in the assay with Aspergillus niger, 32 mm. Moreover, in the assay on Staphylococcus aureus, the zone of inhibition at 30 µg/mL amounted to 26 mm.
